Assay results reported in paper PMC11310838 (RSC Advances, 2024).
Read-outs that look alike come from different tables or passages of the source.

Tests used:
HCT116 cell line = assay: Sulforhodamine B; format: cell-based, human; conditions: for inhibition at 100 µM: read-out: Percentage of cell growth inhibition at [100 μM] HCT116
Outline: (§1)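 Carcinoma lines came from the National Cancer Institute, Cairo, and were grown as monolayers in DMEM with 10% FBS and 1% penicillin–streptomycin. Final DMSO was ≤0.1% (v/v). Cells were treated for 48 h either at a single 100 μM dose (% growth inhibition) or at 0, 6.25, 12.5, 25 and 50 μM. SRB staining was read at 570 nm as % viability. IC50 came from dose–response curve fitting.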

HEPG2 cell line = assay: Sulforhodamine B; format: cell-based, human; conditions: Homo sapiens, HepG2, 48 h; for IC50: read-out: IC50 (μM) ± SD HEPG2; for inhibition at 100 µM: read-out: Percentage of cell growth inhibition at [100 μM] HEPG2
Outline: as §1

MCF7 cell line = assay: Sulforhodamine B; format: cell-based, human; conditions: Homo sapiens, MCF7, 48 h; for IC50: read-out: IC50 (μM) ± SD MCF7; for inhibition at 100 µM: read-out: Percentage of cell growth inhibition at [100 μM] MCF7
Outline: as §1

[1] = test system: HDF cell line (Human Dermal Fibroblasts); assay: Sulforhodamine B; format: cell-based; conditions: Homo sapiens, HDF, 48 h, read-out: Percentage of cell growth inhibition at [100 μM] HDF
Outline: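 Normal human dermal fibroblasts came from the National Cancer Institute, Cairo. Final DMSO was ≤0.1% (v/v). Cells were exposed to the test compound at a single 100 μM dose for 48 h. Growth inhibition was measured by the sulforhodamine-B method, with absorbance read at 570 nm and expressed as percentage of cell viability.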

EGFR kinase = EGFR kinase (Homo sapiens, UniProt P00533); assay: EGFR kinase inhibitory assay; format: biochemical; conditions: for % of EGFR inhibition: concentration not given, average of three replicates
Chain of EGFR kinase (P00533 25-1210): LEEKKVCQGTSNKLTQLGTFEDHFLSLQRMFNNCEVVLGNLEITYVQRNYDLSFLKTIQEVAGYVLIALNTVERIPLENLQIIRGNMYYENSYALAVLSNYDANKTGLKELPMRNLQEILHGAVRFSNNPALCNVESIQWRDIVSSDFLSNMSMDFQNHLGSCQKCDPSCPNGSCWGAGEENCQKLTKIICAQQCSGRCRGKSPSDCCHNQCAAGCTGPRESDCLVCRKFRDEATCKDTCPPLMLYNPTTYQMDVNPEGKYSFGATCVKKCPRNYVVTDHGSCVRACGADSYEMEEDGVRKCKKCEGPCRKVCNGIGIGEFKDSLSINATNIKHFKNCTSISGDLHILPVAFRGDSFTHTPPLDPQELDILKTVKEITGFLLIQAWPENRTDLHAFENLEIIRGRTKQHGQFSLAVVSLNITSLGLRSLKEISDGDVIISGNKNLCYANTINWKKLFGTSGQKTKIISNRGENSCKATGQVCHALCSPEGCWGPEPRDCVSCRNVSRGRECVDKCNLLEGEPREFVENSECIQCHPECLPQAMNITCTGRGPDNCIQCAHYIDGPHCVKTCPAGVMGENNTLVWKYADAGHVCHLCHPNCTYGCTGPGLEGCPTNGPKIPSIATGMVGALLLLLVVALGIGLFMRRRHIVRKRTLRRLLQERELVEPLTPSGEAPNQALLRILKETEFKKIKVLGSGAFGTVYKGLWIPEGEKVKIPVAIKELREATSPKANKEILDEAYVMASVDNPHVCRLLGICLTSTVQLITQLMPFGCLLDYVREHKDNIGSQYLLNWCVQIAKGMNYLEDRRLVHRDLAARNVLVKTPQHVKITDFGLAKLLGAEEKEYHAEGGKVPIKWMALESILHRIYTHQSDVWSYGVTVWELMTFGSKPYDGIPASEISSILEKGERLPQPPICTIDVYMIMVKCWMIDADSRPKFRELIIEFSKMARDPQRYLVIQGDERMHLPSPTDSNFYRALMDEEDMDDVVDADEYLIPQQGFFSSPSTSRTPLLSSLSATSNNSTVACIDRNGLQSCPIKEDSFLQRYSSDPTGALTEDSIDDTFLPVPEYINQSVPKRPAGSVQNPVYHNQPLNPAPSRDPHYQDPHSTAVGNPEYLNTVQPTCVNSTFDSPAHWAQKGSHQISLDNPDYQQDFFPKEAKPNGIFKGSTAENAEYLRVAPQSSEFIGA

[2] = test system: cancer cell lines (HCT116, HEPG2, MCF7); assay: SRB single-dose screen, summary over cancer cell lines; format: cell-based; conditions: Homo sapiens, 48 h, read-out: percentage of cell growth inhibition on the cancer cell lines
Outline: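 Human carcinoma lines grown as monolayers in DMEM with 10% FBS and 1% penicillin–streptomycin. Each test compound was applied once at 100 μM for 48 h, with final DMSO at most 0.1% (v/v) in control and treated wells. Growth was measured by sulforhodamine-B staining, with OD read at 570 nm. Percentage growth inhibition was calculated from viability relative to the untreated control.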

HCT-116 cells [3] = assay: Annexin V/PI staining flow cytometry; format: cell-based, human; conditions: HCT-116, treated at IC50 = 8.5 μM, 48 h
HCT-116 cells [4] = assay: DNA content-flow cytometry cell cycle analysis; format: cell-based, human; conditions: HCT-116, treated at IC50 = 8.5 μM, 48 h; control 3.77%
HCT-116 cells [5] = assay: RT-PCR of apoptosis-related genes; format: cell-based, human; conditions: HCT-116, IC50 = 8.5 μM, 48 h, untreated control = 1
Outline: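 HCT-116 cells were exposed to the test compound for 48 h, alongside untreated cells. Relative expression of apoptosis-related genes was measured by real-time PCR. Ct values were normalised to β-actin, and untreated control was set to fold change = 1. Data are the mean ± SD of 3 independent runs.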

[6] = Homo sapiens, HCT-116, 48 h, read-out: IC50 (μM) ± SD HCT116, 48 h treatment, SRB

SMILES | IC50 (HCT116 cell line; [6]) | inhibition at 100 µM (HCT116 cell line; Homo sapiens, HCT-116, 48 h) | IC50 (HEPG2 cell line) | inhibition at 100 µM (HEPG2 cell line) | IC50 (MCF7 cell line) | inhibition at 100 µM (MCF7 cell line) | inhibition at 100 µM [1] | IC50 (EGFR kinase) | % of EGFR inhibition (EGFR kinase) | inhibition at 100 µM [2] | further results
NC(=S)NN=Cc1ccccc1OCC(=O)N1CCN(C(=O)COc2ccccc2C=NNC(N)=S)CC1 [Compound 7b, 1,1′-(Piperazine-1,4-diyl)bis(2-(2-(2-carbamothioylhydrazono)methylphenoxy)ethanone)] | 20.7 ± 1.5 µM | 90.1 ± 3.41% | 41.3 ± 3.9 µM | 89.1 ± 2.22% | 48.5 ± 4.8 µM | 88.9 ± 5.46% | 66.5 ± 11.5% | 0.0035 ± 0.0001 µM | 89.7 ± 2.8% | > 80% | –
Cc1nc(NN=Cc2ccc(OCC(=O)N3CCN(C(=O)COc4ccc(C=NNc5nc(C)c(N=Nc6ccccc6)s5)cc4)CC3)cc2)sc1N=Nc1ccccc1 [Compound 9a, 1,1′-(Piperazine-1,4-diyl)bis(2-(4-(((4-methyl-5-(phenylazo)thiazol-2-yl)hydrazono)methyl)-phenoxy)ethanone)] | 9.98 ± 2 µM | 81 ± 3.91% | 23.8 ± 4 µM | 74.7 ± 4.49% | 13.7 ± 2.3 µM | 85.9 ± 5.94% | 18.2 ± 11.5% | 0.0121 ± 4e-05 µM | 83.7 ± 1.4% | > 80% | –
Cc1ccc(N=Nc2sc(NN=Cc3ccc(OCC(=O)N4CCN(C(=O)COc5ccc(C=NNc6nc(C)c(N=Nc7ccc(C)cc7)s6)cc5)CC4)cc3)nc2C)cc1 [Compound 9b, 1,1′-(Piperazine-1,4-diyl)bis(2-(4-(((4-methyl-5-(4-tolylazo)thiazol-2-yl)hydrazono)methyl)-phenoxy)ethanone)] | 11.5 ± 2.5 µM | 85.2 ± 2.11% | 26.5 ± 2.7 µM | 56.5 ± 4.93% | 24.7 ± 3.6 µM | 89.5 ± 2.34% | 27.6 ± 25.1% | 0.0546 ± 0.0009 µM | 74.8 ± 1.6% | > 80% | –
Cc1nc(NN=Cc2ccccc2OCC(=O)N2CCN(C(=O)COc3ccccc3C=NNc3nc(C)c(N=Nc4ccc(Br)cc4)s3)CC2)sc1N=Nc1ccc(Br)cc1 [Compound 9i, 1,1′-(Piperazine-1,4-diyl)bis(2-(2-(((4-methyl-5-(4-bromophenylazo)thiazol-2-yl)hydrazono)-methyl)phenoxy)ethanone)] | 8.5 µM | 89.6 ± 5.3% | 22 ± 2.9 µM | 91 ± 3.56% | 13 ± 2.8 µM | 89.9 ± 2.3% | 71.6 ± 17.3% | 0.0012 ± 5e-05 µM | 97.5 ± 2.1% | > 80% | IC50 (HCT116 cell line; read-out: IC50 (μM) ± SD HCT116, 48 h treatment, SRB): 8.51 ± 2.5 µM; induction of apoptotic cell death vs untreated control (HCT-116 cells [3]): 4.16 fold; induction of necrosis cell death vs untreated control (HCT-116 cells [3]): 4.79 fold; early apoptosis (HCT-116 cells [3]; control 1.69%): 0.54%; late apoptosis (HCT-116 cells [3]; control 2.36%): 16.31%; total apoptosis (HCT-116 cells [3]; control 4.05%): 16.85%; cell population at the P2 phase (HCT-116 cells [4]): 51.89%; Bcl-2 expression fold change (HCT-116 cells [5]; downregulated): 0.76 fold change; P53 fold change (HCT-116 cells [5]; upregulated): 10.87 fold change; caspase-3 level fold change (HCT-116 cells [5]; upregulated): 9.87 fold change; caspase-8 level fold change (HCT-116 cells [5]; upregulated): 7.6 fold change; caspase-9 level fold change (HCT-116 cells [5]; upregulated): 11.6 fold change
